For orientation: half-life means the time needed for the level to fall by half in the phase considered. A word on the solubility: it is how much of the substance goes into solution per volume. The bioavailability is dose-corrected exposure relative to a reference, in per cent. Usually AUC(0-t) stands for the area under the concentration-time curve up to a stated or last time point. For orientation: Cmax means the maximum level reached in the sampled fluid or tissue. A word on the EC50: it is the concentration giving half of the maximal effect. Broadly, the Tmax is the time from dosing to the highest level.

Molecules are shown by their SMILES. Values after ≈ are worked out from the molar mass of the structure shown. Active and inactive are the calls of the source.

The values that follow come from ChEMBL document CHEMBL4024777, “Discovery of LY3104607: A Potent and Selective G Protein-Coupled Receptor 40 (GPR40) Agonist with Optimized Pharmacokinetic Properties to Support Once Daily Oral Treatment in Patients with Type 2 Diabetes Mellitus” (J Med Chem, 2018).

A short description of data set [1]: Half life in Beagle dog at 3 mg/kg, po. Type of data set: ADME, organism-based, Canis lupus familiaris. To be noted: in vivo.
The target of data set [2] is T1, Peroxisome proliferator-activated receptor delta (Homo sapiens) (UniProt Q03181).
T1 sequence (whole entry): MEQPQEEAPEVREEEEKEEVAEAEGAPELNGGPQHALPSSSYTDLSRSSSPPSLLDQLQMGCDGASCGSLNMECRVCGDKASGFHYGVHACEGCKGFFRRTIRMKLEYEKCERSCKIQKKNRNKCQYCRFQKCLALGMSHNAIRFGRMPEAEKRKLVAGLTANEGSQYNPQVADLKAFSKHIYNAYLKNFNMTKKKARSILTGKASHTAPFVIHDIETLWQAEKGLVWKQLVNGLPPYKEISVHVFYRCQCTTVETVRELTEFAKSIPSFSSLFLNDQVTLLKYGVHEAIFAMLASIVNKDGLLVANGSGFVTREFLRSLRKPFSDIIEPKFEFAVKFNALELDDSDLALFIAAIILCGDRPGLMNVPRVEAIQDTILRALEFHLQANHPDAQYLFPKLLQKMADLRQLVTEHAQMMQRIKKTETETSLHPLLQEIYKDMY
Kind of data set: Displacement of [3H]-agonist from human PPARdelta expressed in baculovirus infecetd Sf9 cells system up to 30 uM after 10 hrs in presence of DR2 by scintillation proximity assay. Put shortly: (§1)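 PPAR alpha, delta and gamma binding and functional activity were each tested at concentrations up to 30 µM.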
For orientation: In a radioligand displacement assay an active substance lowers the binding of a labelled ligand.

The target in data set [3] is T1, Peroxisome proliferator-activated receptor delta (Homo sapiens). Nature of the data set: Agonist activity at GAL4-fused human PPARdelta expressed in African green monkey CV1 cells up to 30 uM after 24 hrs by luciferase reporter gene assay. Type of data set: cell-based. Put shortly: as §1
Background: A reporter such as luciferase makes a cellular process visible.

Data set [4] can be described thus: Half life in Beagle dog at 1 mg/kg, iv. Type of data set: ADME, organism-based, Canis lupus familiaris. Conditions: in vivo.
The nature of data set [5]: Solubility of the compound in pH 8.1 buffer. The class given is physicochemical.
A short description of data set [6]: Oral bioavailability in Beagle dog at 3 mg/kg. The class given is ADME, organism-based, Canis lupus familiaris. To be noted: in vivo. Put shortly:
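Fasted dogs dosed orally at 3 mg/kg. […] Bioavailability is derived relative to the 1 mg/kg IV dose.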

A short description of data set [7]: Metabolic stability in dog microsomes assessed as compound metabolized after 30 mins. The class given is ADME, Canis lupus familiaris, Microsome. Conditions: read-out: Drug metabolism. A digest of the protocol:
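Compound incubated 30 min with liver microsomes from mouse, rat, dog or human. Percent of compound metabolized recorded, as mean (SEM, n).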

Data set [8] deals with T2, Peroxisome proliferator-activated receptor gamma (Homo sapiens) (UniProt P37231).
T2 sequence (whole entry): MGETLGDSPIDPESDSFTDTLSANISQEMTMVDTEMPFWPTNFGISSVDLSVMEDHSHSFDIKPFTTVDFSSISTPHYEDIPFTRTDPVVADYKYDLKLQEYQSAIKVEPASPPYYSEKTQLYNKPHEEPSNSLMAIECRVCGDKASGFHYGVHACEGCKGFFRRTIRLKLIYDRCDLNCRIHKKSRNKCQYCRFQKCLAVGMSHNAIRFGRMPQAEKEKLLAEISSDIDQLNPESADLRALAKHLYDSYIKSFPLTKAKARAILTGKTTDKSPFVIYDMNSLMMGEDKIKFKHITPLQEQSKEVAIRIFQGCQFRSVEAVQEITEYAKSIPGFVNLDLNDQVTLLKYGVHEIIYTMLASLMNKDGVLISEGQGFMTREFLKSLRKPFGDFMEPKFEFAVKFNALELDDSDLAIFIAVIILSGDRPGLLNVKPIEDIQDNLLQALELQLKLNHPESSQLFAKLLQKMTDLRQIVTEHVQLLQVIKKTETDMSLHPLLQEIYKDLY
Nature of the data set: Agonist activity at […] human PPARgamma expressed in African green monkey CV1 cells up to 30 uM after 24 hrs by luciferase reporter gene assay. The class given is cell-based. A digest of the protocol: as §1

Data set [9] can be described thus: AUC (0 to 24 hrs) in Beagle dog at 3 mg/kg, po. Type of data set: ADME, organism-based, Canis lupus familiaris. Details: time < 24 hr, dose 3 mg/kg, route oral. Conditions: in vivo.
Data set [10] is described as follows: AUC (0 to 24 hrs) in Sprague-Dawley rat at 10 mg/kg, po. Conditions: in vivo. Type of data set: ADME, organism-based. The arrangement: dose 10 mg/kg, time < 24 hr, route oral.
A short description of data set [11]: Volume of distribution at steady state in Beagle dog at 1 mg/kg, iv. Type of data set: ADME, organism-based, Canis lupus familiaris. Conditions: in vivo, read-out: Vdss.
The nature of data set [12]: Cmax in Beagle dog at 3 mg/kg, po. Type of data set: ADME, organism-based, Canis lupus familiaris. Details: dose 3 mg/kg, route oral. To be noted: in vivo.
For data set [13], the target named is Free fatty acid receptor 1 (Rattus norvegicus, UniProt Q8K3T4). Nature of the data set: Agonist activity at rat PK-tagged GPR40 expressed in human U2OS cells assessed as EA-tagged beta-arrestin recruitment after 90 mins in presence of 1 % heat inactivated FBS by beta-galactosidase reporter gene assay. Type of data set: cell-based. A digest of the protocol: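 β-Arrestin recruitment used rat GPR40 in the presence of 1% FBS. EC50 and % maximal stimulation are reported with SEM and n.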
Free fatty acid receptor 1, sequence (Q8K3T4 whole entry): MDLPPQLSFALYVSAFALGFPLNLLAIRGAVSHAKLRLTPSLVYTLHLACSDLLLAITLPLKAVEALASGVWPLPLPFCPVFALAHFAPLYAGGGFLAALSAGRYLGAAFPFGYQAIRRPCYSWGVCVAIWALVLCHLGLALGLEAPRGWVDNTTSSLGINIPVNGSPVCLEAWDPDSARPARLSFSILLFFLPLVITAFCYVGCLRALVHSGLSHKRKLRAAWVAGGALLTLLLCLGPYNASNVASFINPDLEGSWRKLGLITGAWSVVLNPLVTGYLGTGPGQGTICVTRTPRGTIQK
For orientation: Arrestin recruitment assays detect the binding of arrestin to an activated receptor.

The test system of the next data set is Rattus norvegicus. Kind of data set: Toxicity in Zucker fa/fa rat assessed as change in body weight at 1 to 10 mg/kg, po. The class given is organism-based. To be noted: in vivo. Put shortly: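 Male Zucker fa/fa rats, 10 weeks old, given daily oral doses of 1, 3 or 10 mg/kg for 21 days. Body weight and food consumption tracked, with a reference agonist as positive control.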

Data set [14] in a line: Cmax in Sprague-Dawley rat at 500 mg/kg, po. The class given is ADME, organism-based. Details: dose 500 mg/kg, route oral. Conditions: in vivo.
Data set [15] is described as follows: Tmax in Beagle dog at 30 mg/kg, po. Type of data set: ADME, organism-based, Canis lupus familiaris. Conditions: in vivo. A digest of the protocol: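 Dogs dosed orally at 30, 100 or 300 mg/kg, N = 2 per dose.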
Data set [16] is described as follows: AUC (0 to 24 hrs) in Sprague-Dawley rat at 500 mg/kg, po. Type of data set: ADME, organism-based. The arrangement: dose 500 mg/kg, time < 24 hr, route oral. To be noted: in vivo.

In the case of `CC#C[C@@H](CC(=O)O)c1ccc(OCc2ccc3nc(-c4c(C)cccc4C)nn3c2)cc1`, the half-life in data set [1] is 5.49 h; in [4], 6.53 h. The result in data set [2], in data set [3] and in data set [8] was inactive. Besides, the concentration in solution in [5] (solubility) came to 173 µg/mL (≈ 394 µM). Also, the bioavailability in [6] stood at 83%. For the same compound, the metabolised at 0.5 h in data set [7] is 5%. Further, the results for the AUC(0-t) at 24 h in data set [9], in [10] and in data set [16] were 52.8 µg·h/mL, 215 µg·h/mL and 4790 µg·h/mL, respectively. In data set [11], the Vd was 0.27 L/kg. For the same compound, the Cmax in data set [12] is 9.9 µg/mL; in data set [14] it was 281 µg/mL. The EC50 in data set [13] stood at 14 nM. Further, the Activity result in the data set on Rattus norvegicus is listed as “Non-Toxic”. In data set [15], the Tmax was determined as 2 h.
